# Sampled rows, rich in hits. Any-hit rate of the full collection: about 1.9%.
# RanGTP-Impb inh = inhibitors of RanGTP-importin-beta interaction, primary screen, biochemical, FRET, CFP-Ran, YFP-importin-beta, homogeneous | 300,000 tested, 1.1% active | inhibition, % (test concentration not listed) | cell-free CFP-Ran/YFP-importin-beta FRET ratio;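 active = more than half of the replicate wells show a fall in the fluorescence ratio signal beyond about 16%, limit read from the data, passing the limit was not always enough; inconclusive = exactly half of the replicate wells pass the set limit; inactive = fewer than half of replicates pass the limit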
# Hck-Nef inh = human Hck-Nef kinase inhibition; 220,000 tested, 0.68% active; inhibition, % at 20 µM; Recombinant Hck-YEEI plus Nef, Z-Lyte FRET kinase assay; AID 463187; P08631;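 active = Hck-Nef kinase inhibition above about 50%, limit read from the data; inactive = inhibition below that limit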
# Target sequence (P08631 whole entry, looked up): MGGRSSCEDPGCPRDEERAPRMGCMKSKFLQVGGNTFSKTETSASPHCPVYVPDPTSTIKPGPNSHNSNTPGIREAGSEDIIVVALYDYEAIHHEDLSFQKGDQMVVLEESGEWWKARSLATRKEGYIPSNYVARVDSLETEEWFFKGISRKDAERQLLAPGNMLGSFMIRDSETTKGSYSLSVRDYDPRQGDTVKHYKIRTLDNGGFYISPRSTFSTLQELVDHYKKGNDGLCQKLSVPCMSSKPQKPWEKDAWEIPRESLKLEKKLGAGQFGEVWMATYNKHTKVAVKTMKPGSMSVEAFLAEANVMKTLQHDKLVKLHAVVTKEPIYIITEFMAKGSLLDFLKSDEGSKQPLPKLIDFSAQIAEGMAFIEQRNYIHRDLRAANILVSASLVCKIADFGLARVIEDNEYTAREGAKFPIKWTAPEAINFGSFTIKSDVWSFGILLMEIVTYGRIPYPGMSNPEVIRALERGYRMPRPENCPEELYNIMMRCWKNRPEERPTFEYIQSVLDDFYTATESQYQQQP
# Runt-CBFb FRET = Runt domain-CBFb interaction inhibition | Q01196+Q13951 | Cerulean-Runt/Venus-CBFb FRET ratio 530/480, 1 h | inhibition, % at 20 µM | 220,000 tested, 0.46% active;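 active = inhibition over about 50% at 20 µM in the single-dose screen, limit read from the data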
#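 Assay system: Cerulean-Runt domain / Medium: Tris 50 mM pH 7.5, KCl, K2SO4, 0.01% BSA / Timing: protein complex preformed 1 h, compound exposure 1 h, room temperature, dark / Measured by: FRET, excitation 422 nm, emission at 530 and 480 nm / Evaluation: loss of energy transfer signal / Control set: 5 µM unlabeled CBFb as full-inhibition high control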
# TbHK1 inh = blocks Trypanosoma brucei hexokinase 1 activity. recombinant TbHK1, G6PDH-coupled NADH A340. 220,000 tested, 0.11% active. AID 1430. inhibition, % at 10 µM;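 active = inhibition of 50% or more in the single-dose primary screen; inactive = inhibition below 50%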
# Runt-SMMHC FRET = Runt domain-CBFb-SMMHC interaction inhibition; Cerulean-Runt/Venus-CBFb-SMMHC FRET ratio 530/480, 1 h; AID 1434; 220,000 tested, 0.74% active; inhibition, % at 20 µM; Q01196+Q13951;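 active = mean inhibition across duplicate retests at 20 µM reaching about 50%, limit read from the data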;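 note: inhibitors lower the FRET ratio by blocking Runt binding to CBFb-SMMHC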
# Numbers stand for hits; i = inactive; ? = inconclusive; nt = no result shown.
SMILES,RanGTP-Impb inh,Hck-Nef inh,Runt-CBFb FRET,TbHK1 inh,Runt-SMMHC FRET
CN(C)CCSCc1nnc2n1-c1ccc(Cl)cc1C(c1ccccc1Cl)=NC2,i,nt,nt,nt,nt
COc1ccc(CN2C(=O)NC(=O)/C(=C/c3ccc([N+](=O)[O-])o3)C2=O)cc1,nt,142,nt,i,i
CC(C)OCCCNC(=O)c1c(N)n(Cc2cccs2)c2nc3ccccc3nc12,80,i,i,i,81
CC(C)CCn1c(N)c(C(=O)NCc2cccs2)c2nc3ccccc3nc21,50,i,i,i,i
Nc1c(C(=O)NCc2ccco2)c2nc3ccccc3nc2n1CCN1CCCCC1,71,i,i,i,i
CCOc1cc2c(cc1OCC)-n1cccc1C(c1ccc(OC(F)F)cc1)NC2 (stereo unspecified),i,nt,nt,nt,nt
CC(C)CNC(=O)c1c(N)n(Cc2ccco2)c2nc3ccccc3nc12,i,i,79,i,nt
CC(C)CNC(=O)c1c(N)n(Cc2ccc3c(c2)OCO3)c2nc3ccccc3nc12,i,i,i,i,56
Nc1c(C(=O)OCC2CCCO2)c2nc3ccccc3nc2n1Cc1cccs1 (stereo unspecified),?,i,i,i,85
CCCCN1C(=O)NC(=O)/C(=C/c2cnc(SC)nc2)C1=O,i,i,i,i,i
Cc1ccc(/C=C2/C(=O)NC(=O)N(Cc3ccc(F)cc3)C2=O)o1,i,i,i,i,i
O=C(NCC(c1cccnc1)N1CCOCC1)Oc1ccccc1 (stereo unspecified),?,i,i,i,i
c1ccc(-c2[nH]c[n+](CC3CO3)c2-c2ccccc2)cc1 (stereo unspecified),nt,i,i,69,i
Cc1ccc(N2C(=O)NC(=O)/C(=C/c3ccc(-c4ccc(C(=O)O)c(Cl)c4)o3)C2=O)cc1,i,52,i,i,i
CCCCn1c(=O)c(C(=O)NCc2ccco2)c(O)c2ccccc21,i,i,i,i,i
COC(=O)CCCC(NC(=S)N1CC2C[C@@H](C1)Cn1c2cccc1=O)C(=O)OC (stereo partly specified),i,nt,nt,nt,nt
Cc1cc(OCC(=O)N2C[C@H]3C[C@@H](C2)c2cccc(=O)n2C3)c2c(C)cc(=O)oc2c1,i,nt,nt,nt,nt
CCCCNC(=O)c1c(N)n(CCCOC)c2nc3ccccc3nc12,106,i,i,i,54
CCCN(CC1CC1)CC(O)c1ccccc1 (stereo unspecified),i,nt,nt,nt,nt
O=C1Nc2cc(C(=O)N3CCC4(CC3)OCCO4)ccc2NC1CSCc1cccc(F)c1 (stereo unspecified),i,nt,nt,nt,nt
Cc1c2cnn(CC(=O)N3CCC4(CC3)OCCO4)c(=O)c2c(C)n1Cc1ccccc1Cl,i,nt,nt,nt,nt
COc1cc(O)c(C(=O)O)c(-c2cc(O)c(O)cc2C)c1,i,i,i,i,58
CC(C)OC(=O)c1c(N)n(Cc2ccco2)c2nc3ccccc3nc12,?,i,nt,i,nt
CN(C)/C=C1/C(=O)NC(=O)N(CCNc2ncc(C(F)(F)F)cc2Cl)C1=O,i,154,i,i,i
O=C(N/N=C/c1c(O)n(Cc2ccc(F)cc2)c(=O)[nH]c1=O)c1ccccc1,i,i,i,i,i
SMILES,RanGTP-Impb inh,Hck-Nef inh,Runt-CBFb FRET,TbHK1 inh,Runt-SMMHC FRET
COCCCNC(=O)c1c(N)n(Cc2ccco2)c2nc3ccccc3nc12,72,i,76,i,81
CCOC(=O)c1c(NS(=O)(=O)c2ccccc2)n(CCCOC)c2nc3ccccc3nc12,106,i,i,i,i
CCCCCn1c(NC(=O)c2ccco2)c(C(=O)OCC)c2nc3ccccc3nc21,79,i,i,i,102
COCCCNC(=O)c1c(NC(=O)c2ccco2)n(Cc2ccccc2)c2nc3ccccc3nc12,44,i,i,i,nt
CCC(C(=O)N1CCC2(CC1)OCCO2)n1c2ccccc2c2nc(=O)cc(C)n21 (stereo unspecified),i,nt,nt,nt,nt
O=C(N/N=C/c1c(O)n(-c2ccccc2)c(=S)[nH]c1=O)c1ccccc1,i,i,i,i,i
CCCCn1c(=O)c(C(=O)NCc2ccccc2)c(O)c2ccccc21,i,nt,nt,nt,nt
CC(C)CCn1c(=O)c(C(=O)NCc2ccco2)c(O)c2ccccc21,i,i,i,i,i
COc1ccc(-n2c(/C=C/c3cccc(F)c3)nc3ccccc3c2=O)c(OC)c1,i,nt,nt,nt,nt
COc1ccc(CC(C)NC2CCCCCC2)cc1 (stereo unspecified),i,nt,nt,nt,nt
COCCOC(=O)c1c(N)n(Cc2ccco2)c2nc3ccccc3nc12,19,i,nt,i,i
Cc1ccc2cc(C=C(C#N)C#N)c(Cl)nc2c1,51,i,i,i,i
CC(C)CCNC(=O)c1c(N)n(Cc2ccc3c(c2)OCO3)c2nc3ccccc3nc12,77,i,i,i,i
Cc1cc(/C=C2\C(=O)NC(=O)N(c3cccc(F)c3)C2=O)c(C)n1-c1ccc(C(=O)O)c(Cl)c1,i,nt,nt,nt,nt
CCCCCn1c(=O)c(C(=O)NCc2ccco2)c(O)c2ccccc21,i,i,i,i,i
COCCNC(=O)c1c(NC(=O)c2ccc(Br)o2)n(Cc2ccccc2)c2nc3ccccc3nc12,58,i,i,i,nt
COc1ccc(CCNC(=O)COC(=O)Cc2ccccc2)cc1,i,i,i,i,i
CCOC(=O)c1c(N)n(Cc2ccc(OC)cc2)c2nc3ccccc3nc12,i,i,i,i,110
Cc1onc(-c2c(Cl)cccc2Cl)c1C(=O)Nc1ccc2c(C(F)(F)F)cc(=O)oc2c1,i,i,i,i,i
O=C(NC(C(Cl)Cl)N1CCOCC1)c1ccccc1 (stereo unspecified),22,i,i,i,i
NS(=O)(=O)OC(CCc1ccccc1)C(Cl)(Cl)Cl (stereo unspecified),i,nt,nt,nt,nt
O=C(N/N=C/c1c(O)n(C2CC2)c(=S)[nH]c1=O)c1ccccc1O,i,i,i,i,73
CCCNC(=O)c1c(N)n(Cc2ccc3c(c2)OCO3)c2nc3ccccc3nc12,nt,i,i,i,i
C[C@]12CCC3=C4CCC(=O)C=C4CC[C@H]3C1CC[C@@H]2O (stereo partly specified),i,nt,nt,nt,nt
CN1C(=O)CN=C(c2ccccc2)c2cc([N+](=O)[O-])ccc21,nt,nt,i,nt,i
SMILES,RanGTP-Impb inh,Hck-Nef inh,Runt-CBFb FRET,TbHK1 inh,Runt-SMMHC FRET
COC(=O)c1c(N)n(Cc2ccc(OC)cc2)c2nc3ccccc3nc12,nt,i,i,i,118
O=C(O)CCC(=O)NCCC1=c2ccccc2=N/C1=C\c1c(O)n(Cc2ccc(F)cc2)c(=S)[nH]c1=O,i,i,i,i,58
COc1ccc(/C=C2/C(=O)NC(=O)N(Cc3ccco3)C2=O)cc1,i,57,i,i,i
Cc1ccccc1-n1c(O)c(/C=N/NC(=O)c2ccccc2O)c(=O)[nH]c1=S,i,i,i,i,59
Nc1c(C(=O)NC2CCCC2)c2nc3ccccc3nc2n1CC1CCCO1 (stereo unspecified),97,i,i,i,82
CSc1ccc(CN2CCN(C(=O)COc3cccc(C)c3)CC2)cc1,i,i,i,i,i
Cn1cccc1/C=C1\C(=O)NC(=O)N(Cc2ccco2)C1=O,i,i,i,i,i
